How the values were obtained:
[1] = test system: Hepatitis C virus; assay: Antiviral activity against Hepatitis C virus subtype 1b expressing NS3 V36M mutant infected in HuH7 cells after 48 hrs by luciferase reporter assay; assay type: functional, organism-based, Hepacivirus hominis; conditions: genotype 1b, Huh-7, 48 h
Outline: (§1)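 Genotype 1b con1 subgenomic bicistronic replicon (clone ET) with luciferase reporter and adaptive mutations E1202G, T1280I, K1846T, carrying site-directed NS3 single or double mutations. 10 μg wild-type or mutant replicon RNA electroporated into Huh7-lunet cells, seeded 4,000 cells/well over a nine-point inhibitor dilution series, 48 h at 37°C, 5% CO2, then luminescence read. EC50 taken as median of individual experiments; fold change relative to parental replicon EC50.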

[2] = test system: Hepatitis C virus; assay: Antiviral activity against Hepatitis C virus subtype 1b expressing NS3 F43V mutant infected in HuH7 cells after 48 hrs by luciferase reporter assay; assay type: functional, organism-based, Hepacivirus hominis; conditions: genotype 1b, Huh-7, 48 h; outline: as §1
[3] = test system: Hepatitis C virus; assay: Antiviral activity against Hepatitis C virus subtype 1b expressing NS3 T54A mutant infected in HuH7 cells after 48 hrs by luciferase reporter assay; assay type: functional, organism-based, Hepacivirus hominis; conditions: genotype 1b, Huh-7, 48 h; outline: as §1
[4] = test system: Hepatitis C virus; assay: Antiviral activity against Hepatitis C virus subtype 1b expressing NS3 T54S mutant infected in HuH7 cells after 48 hrs by luciferase reporter assay; assay type: functional, organism-based, Hepacivirus hominis; conditions: genotype 1b, Huh-7, 48 h; outline: as §1
[5] = test system: Hepatitis C virus; assay: Antiviral activity against Hepatitis C virus subtype 1b expressing NS3 Q80H mutant infected in HuH7 cells after 48 hrs by luciferase reporter assay; assay type: functional, organism-based, Hepacivirus hominis; conditions: genotype 1b, Huh-7, 48 h; outline: as §1
[6] = test system: Hepatitis C virus; assay: Antiviral activity against Hepatitis C virus subtype 1b expressing NS3 S138T mutant infected in HuH7 cells after 48 hrs by luciferase reporter assay; assay type: functional, organism-based, Hepacivirus hominis; conditions: genotype 1b, Huh-7, 48 h; outline: as §1
[7] = test system: Hepatitis C virus; assay: Antiviral activity against Hepatitis C virus subtype 1b expressing NS3 R155Q mutant infected in HuH7 cells after 48 hrs by luciferase reporter assay; assay type: functional, organism-based, Hepacivirus hominis; conditions: genotype 1b, Huh-7, 48 h; outline: as §1
[8] = test system: Hepatitis C virus; assay: Antiviral activity against Hepatitis C virus subtype 1b expressing NS3 A156S mutant infected in HuH7 cells after 48 hrs by luciferase reporter assay; assay type: functional, organism-based, Hepacivirus hominis; conditions: genotype 1b, Huh-7, 48 h; outline: as §1
[9] = test system: Hepatitis C virus; assay: Antiviral activity against Hepatitis C virus subtype 1b expressing NS3 A156T mutant infected in HuH7 cells after 48 hrs by luciferase reporter assay; assay type: functional, organism-based, Hepacivirus hominis; conditions: genotype 1b, Huh-7, 48 h; outline: as §1
[10] = test system: Hepatitis C virus; assay: Antiviral activity against Hepatitis C virus subtype 1b expressing NS3 D168G mutant infected in HuH7 cells after 48 hrs by luciferase reporter assay; assay type: functional, organism-based, Hepacivirus hominis; conditions: genotype 1b, Huh-7, 48 h; outline: as §1
[11] = test system: Hepatitis C virus; assay: Antiviral activity against Hepatitis C virus subtype 1b expressing NS3 D168N mutant infected in HuH7 cells after 48 hrs by luciferase reporter assay; assay type: functional, organism-based, Hepacivirus hominis; conditions: genotype 1b, Huh-7, 48 h; outline: as §1
[12] = test system: Hepatitis C virus; assay: Antiviral activity against Hepatitis C virus subtype 1b expressing NS3 D168T mutant infected in HuH7 cells after 48 hrs by luciferase reporter assay; assay type: functional, organism-based, Hepacivirus hominis; conditions: genotype 1b, Huh-7, 48 h; outline: as §1
[13] = test system: Hepatitis C virus; assay: Antiviral activity against Hepatitis C virus subtype 1b expressing NS3 D168Y mutant infected in HuH7 cells after 48 hrs by luciferase reporter assay; assay type: functional, organism-based, Hepacivirus hominis; conditions: genotype 1b, Huh-7, 48 h; outline: as §1
[14] = test system: Hepatitis C virus; assay: Antiviral activity against Hepatitis C virus subtype 1b expressing NS3 D168H mutant infected in HuH7 cells after 48 hrs by luciferase reporter assay; assay type: functional, organism-based, Hepacivirus hominis; conditions: genotype 1b, Huh-7, 48 h; outline: as §1
[15] = test system: Hepatitis C virus; assay: Antiviral activity against Hepatitis C virus subtype 1b expressing NS3 D168V mutant infected in HuH7 cells after 48 hrs by luciferase reporter assay; assay type: functional, organism-based, Hepacivirus hominis; conditions: genotype 1b, Huh-7, 48 h; outline: as §1
[16] = test system: Hepatitis C virus; assay: Antiviral activity against Hepatitis C virus subtype 1b expressing NS3 D168I mutant infected in HuH7 cells after 48 hrs by luciferase reporter assay; assay type: functional, organism-based, Hepacivirus hominis; conditions: genotype 1b, Huh-7, 48 h; outline: as §1
[17] = test system: Hepatitis C virus; assay: Antiviral activity against Hepatitis C virus subtype 1b expressing NS3 F43S and Q80R mutant infected in HuH7 cells after 48 hrs by luciferase reporter assay; assay type: functional, organism-based, Hepacivirus hominis; conditions: genotype 1b, Huh-7, 48 h; outline: as §1
[18] = test system: Hepatitis C virus; assay: Antiviral activity against Hepatitis C virus subtype 1b expressing NS3 Q80H and D168E mutant infected in HuH7 cells after 48 hrs by luciferase reporter assay; assay type: functional, organism-based, Hepacivirus hominis; conditions: genotype 1b, Huh-7, 48 h; outline: as §1
[19] = test system: Hepatitis C virus; assay: Ratio of EC50 for Hepatitis C virus subtype 1b expressing NS3 T54S mutant to EC50 for Hepatitis C virus subtype 1b expressing WT NS3 infected in HuH7 cells after 48 hrs by luciferase reporter assay; assay type: functional, Hepacivirus hominis, genotype 1b, Huh-7
Outline: (§2)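 Transient replicon assay: site-directed single or multiple NS3 mutations engineered into genotype 1b (con1, clone ET) subgenomic bicistronic replicon with luciferase reporter and adaptive mutations E1202G, T1280I, K1846T. Huh7-lunet cells electroporated with 10 μg wild-type or mutant replicon RNA, seeded 4,000 cells/well with nine-point inhibitor dilution; 48 h, 37°C, 5% CO2; luminescence read-out. EC50 as median of individual experiments; fold change versus parental replicon EC50.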

[20] = test system: Hepatitis C virus; assay: Ratio of EC50 for Hepatitis C virus subtype 1b expressing NS3 Q80K mutant to EC50 for Hepatitis C virus subtype 1b expressing WT NS3 infected in HuH7 cells after 48 hrs by luciferase reporter assay; assay type: functional, Hepacivirus hominis, genotype 1b, Huh-7; outline: as §2
[21] = test system: Hepatitis C virus; assay: Ratio of EC50 for Hepatitis C virus subtype 1b expressing NS3 Q80G mutant to EC50 for Hepatitis C virus subtype 1b expressing WT NS3 infected in HuH7 cells after 48 hrs by luciferase reporter assay; assay type: functional, Hepacivirus hominis, genotype 1b, Huh-7; outline: as §2
[22] = test system: Hepatitis C virus; assay: Ratio of EC50 for Hepatitis C virus subtype 1b expressing NS3 R109K mutant to EC50 for Hepatitis C virus subtype 1b expressing WT NS3 infected in HuH7 cells after 48 hrs by luciferase reporter assay; assay type: functional, Hepacivirus hominis, genotype 1b, Huh-7; outline: as §2
[23] = test system: Hepatitis C virus; assay: Ratio of EC50 for Hepatitis C virus subtype 1b expressing NS3 R155K mutant to EC50 for Hepatitis C virus subtype 1b expressing WT NS3 infected in HuH7 cells after 48 hrs by luciferase reporter assay; assay type: functional, Hepacivirus hominis, genotype 1b, Huh-7; outline: as §2
[24] = test system: Hepatitis C virus; assay: Ratio of EC50 for Hepatitis C virus subtype 1b expressing NS3 R155G mutant to EC50 for Hepatitis C virus subtype 1b expressing WT NS3 infected in HuH7 cells after 48 hrs by luciferase reporter assay; assay type: functional, Hepacivirus hominis, genotype 1b, Huh-7; outline: as §2
[25] = test system: Hepatitis C virus; assay: Ratio of EC50 for Hepatitis C virus subtype 1b expressing NS3 A156S mutant to EC50 for Hepatitis C virus subtype 1b expressing WT NS3 infected in HuH7 cells after 48 hrs by luciferase reporter assay; assay type: functional, Hepacivirus hominis, genotype 1b, Huh-7; outline: as §1
[26] = test system: Hepatitis C virus; assay: Ratio of EC50 for Hepatitis C virus subtype 1b expressing NS3 D168N mutant to EC50 for Hepatitis C virus subtype 1b expressing WT NS3 infected in HuH7 cells after 48 hrs by luciferase reporter assay; assay type: functional, Hepacivirus hominis, genotype 1b, Huh-7; outline: as §2
[27] = test system: Hepatitis C virus; assay: Ratio of EC50 for Hepatitis C virus subtype 1b expressing NS3 D168E mutant to EC50 for Hepatitis C virus subtype 1b expressing WT NS3 infected in HuH7 cells after 48 hrs by luciferase reporter assay; assay type: functional, Hepacivirus hominis, genotype 1b, Huh-7; outline: as §2
[28] = test system: Hepatitis C virus; assay: Ratio of EC50 for Hepatitis C virus subtype 1b expressing NS3 D168T mutant to EC50 for Hepatitis C virus subtype 1b expressing WT NS3 infected in HuH7 cells after 48 hrs by luciferase reporter assay; assay type: functional, Hepacivirus hominis, genotype 1b, Huh-7; outline: as §2
[29] = test system: Hepatitis C virus; assay: Ratio of EC50 for Hepatitis C virus subtype 1b expressing NS3 D168H mutant to EC50 for Hepatitis C virus subtype 1b expressing WT NS3 infected in HuH7 cells after 48 hrs by luciferase reporter assay; assay type: functional, Hepacivirus hominis, genotype 1b, Huh-7; outline: as §2
[30] = test system: Hepatitis C virus; assay: Ratio of EC50 for Hepatitis C virus subtype 1b expressing NS3 D168V mutant to EC50 for Hepatitis C virus subtype 1b expressing WT NS3 infected in HuH7 cells after 48 hrs by luciferase reporter assay; assay type: functional, Hepacivirus hominis, genotype 1b, Huh-7; outline: as §2
[31] = test system: Hepatitis C virus; assay: Ratio of EC50 for Hepatitis C virus subtype 1b expressing NS3 F43S and Q80R mutant to EC50 for Hepatitis C virus subtype 1b expressing WT NS3 infected in HuH7 cells after 48 hrs by luciferase reporter assay; assay type: functional, Hepacivirus hominis, genotype 1b, Huh-7; outline: as §2
[32] = test system: Hepatitis C virus; assay: Ratio of EC50 for Hepatitis C virus subtype 1b expressing NS3 Q80K and R155K mutant to EC50 for Hepatitis C virus subtype 1b expressing WT NS3 infected in HuH7 cells after 48 hrs by luciferase reporter assay; assay type: functional, Hepacivirus hominis, genotype 1b, Huh-7; outline: as §2

Row | SMILES | EC50 [1] [nM] | EC50 [3] [nM] | EC50 [7] [nM] | EC50 [8] [nM] | EC50 [9] [nM] | EC50 [11] [nM] | EC50 [12] [nM] | EC50 [13] [nM] | EC50 [14] [nM] | Ratio EC50 [20] | Ratio EC50 [21] | Ratio EC50 [22] | Ratio EC50 [23] | Ratio EC50 [24] | Ratio EC50 [25] | Ratio EC50 [26] | Ratio EC50 [27] | Ratio EC50 [28] | Ratio EC50 [29] | Ratio EC50 [32] | also measured
1 | COc1ccc2c(O[C@@H]3C[C@H]4C(=O)N[C@]5(C(=O)O)C[C@H]5/C=C\CCCCC[C@H](NC(=O)OC5CCCC5)C(=O)N4C3)cc(-c3csc(NC(C)C)n3)nc2c1 [CILUPREVIR] | 2.4 | 0.7 | 248 | 1.7 | 1070 | 18 | 520 | 2100 | 215 | 0.9 | 4.9 | 0.7 | 496 | 811 | 2.8 | 12 | 65 | 844 | 263 | 736 | EC50 [2]: 0.4 nM; EC50 [4]: 0.9 nM; EC50 [5]: 1.2 nM; EC50 [6]: 0.5 nM; EC50 [10]: 35 nM; EC50 [15]: 1810 nM; EC50 [16]: 20700 nM; EC50 [17]: 0.4 nM; EC50 [18]: 52 nM; Ratio EC50 [19]: 1.9; Ratio EC50 [30]: 3213; Ratio EC50 [31]: 0.6
2 | CCC[C@H](NC(=O)[C@@H]1[C@H]2CCC[C@H]2CN1C(=O)[C@@H](NC(=O)[C@@H](NC(=O)c1cnccn1)C1CCCCC1)C(C)(C)C)C(=O)C(=O)NC1CC1 [TELAPREVIR] | 886 | 1560 | 570 | 3110 | 20300 | 147 | 181 | 187 | 102 | 0.5 | 1.2 | 0.8 | 10 | 20 | 20 | 1.2 | 0.6 | 1 | 0.7 | 4.6 | 
3 | COc1ccc2c(O[C@@H]3C[C@H]4C(=O)N[C@]5(C(=O)NS(=O)(=O)C6CC6)C[C@H]5/C=C\CCCCN(C)C(=O)[C@@H]4C3)cc(-c3nc(C(C)C)cs3)nc2c1C [SIMEPREVIR] | 20 | 5.9 | 21 | 3 | 377 | 79 | 4090 | 6240 | 5660 | 7.7 | 1.8 | 0.7 | 30 | 20 | 0.3 | 6.6 | 40 | 308 | 368 | 364 | EC50 [2]: 626 nM; EC50 [4]: 5.4 nM; EC50 [5]: 41 nM; EC50 [6]: 77 nM; EC50 [10]: 42 nM; EC50 [15]: 17900 nM; EC50 [16]: 23200 nM; EC50 [17]: 1820 nM; EC50 [18]: 1360 nM; Ratio EC50 [19]: 1.2; Ratio EC50 [30]: 2591; Ratio EC50 [31]: 286
4 | CC(C)(C)NC(=O)N[C@H](C(=O)N1C[C@H]2[C@@H]([C@H]1C(=O)NC(CC1CCC1)C(=O)C(N)=O)C2(C)C)C(C)(C)C (stereo partly specified) [BOCEPREVIR] | 217 | 268 | 174 | 525 | 7230 | 101 | 299 | 193 | 73 | 0.8 | 1.2 | 1 | 4.7 | 20 | 3.5 | 1.9 | 0.8 | 1.1 | 0.7 | 5.1 | EC50 [2]: 527 nM; EC50 [4]: 1110 nM; EC50 [5]: 78 nM; EC50 [6]: 16 nM; EC50 [10]: 63 nM; EC50 [15]: 83 nM; EC50 [16]: 279 nM; EC50 [17]: 1550 nM; EC50 [18]: 20 nM; Ratio EC50 [19]: 8.5; Ratio EC50 [30]: 0.5; Ratio EC50 [31]: 7.4

Reference: ChEMBL document CHEMBL1671684, “In vitro resistance profile of the hepatitis C virus NS3/4A protease inhibitor TMC435” (Antimicrob Agents Chemother, 2010)
